Laboratory results taken from ChEMBL document CHEMBL1139401, “5-(4-Chlorophenyl)-5,6-dihydro-1,3-oxazepin-7(4H)-one derivatives as lipophilic cyclic analogues of baclofen: design, synthesis, and neuropharmacological evaluation” (2008).

How the values were obtained:
Assay type in all cases: functional
Settings in all cases: route intraperitoneal
Mus musculus [1] = experiment: Neuropharmacological effect in albino mouse assessed as endurance time at 3 mg/kg, ip after 45 mins by rotarod test
Outline: (§1)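 For the rotarod, the cylinder was 6 cm diameter, 30 cm high and turned at 12 rpm. Male albino mice were trained the day before to stay on for 300 s, and those not reaching this were excluded. Endurance time (max 300 s) was measured 30, 45, 60 and 90 min after ip drug in DMSO or vehicle. Five mice per group; mean ± SEM.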

Mus musculus [2] = experiment: Neuropharmacological effect in albino mouse assessed as endurance time at 3 mg/kg, ip after 60 mins by rotarod test; outline: as §1
Mus musculus [3] = experiment: Neuropharmacological effect in albino mouse assessed as endurance time at 3 mg/kg, ip after 90 mins by rotarod test; outline: as §1
Mus musculus [4] = experiment: Muscle relaxant activity in albino mouse at 3 mg/kg, ip after 30 mins by traction test; parameters: scale not given: the % may be the effect or the level left
Outline: (§2)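 Traction test in male albino mice (20–25 g), five per group, given drug ip in DMSO. Success required touching the wire with at least one hind paw within 5 s; otherwise scored as failure. Mice were tested 30, 45, 60 and 90 min after dosing, immediately before the rotarod. Results are % successful, mean ± SEM.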

Mus musculus [5] = experiment: Muscle relaxant activity in albino mouse at 3 mg/kg, ip after 45 mins by traction test; parameters: scale not given: the % may be the effect or the level left; outline: as §2
Mus musculus [6] = experiment: Muscle relaxant activity in albino mouse at 3 mg/kg, ip after 60 mins by traction test; parameters: scale not given: the % may be the effect or the level left; outline: as §2
Mus musculus [7] = experiment: Muscle relaxant activity in albino mouse at 3 mg/kg, ip after 90 mins by traction test; parameters: scale not given: the % may be the effect or the level left; outline: as §2
Mus musculus [8] = experiment: Analgesic activity in albino mouse assessed as retention latency at 3 mg/kg, ip after 30 mins by hot plate test
Outline: (§3)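 Male albino mice (20–25 g), five per group, given drug in DMSO ip; vehicle controls got DMSO alone. Mice were placed in a glass cylinder on a 54 °C metal plate. Latency to hind-paw lick or jump was recorded, with a 30 s cut-off. Testing was 30, 45, 60 and 90 min post-injection. Values are mean ± SEM.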

Mus musculus [9] = experiment: Analgesic activity in albino mouse assessed as retention latency at 3 mg/kg, ip after 45 mins by hot plate test; outline: as §3
Mus musculus [10] = experiment: Analgesic activity in albino mouse assessed as retention latency at 3 mg/kg, ip after 60 mins by hot plate test; outline: as §3
Mus musculus [11] = experiment: Analgesic activity in albino mouse assessed as retention latency at 3 mg/kg, ip after 90 mins by hot plate test; outline: as §3
Mus musculus [12] = experiment: Neuropharmacological effect in albino mouse assessed as onset of loss of righting reflex at 3 mg/kg, ip
Outline: (§4)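 Male albino mice (20–25 g), five per group, injected ip (drug in DMSO). Loss of righting reflex was inability to right within 30 s, after which mice were laid supine in a 90° trough. Return was righting twice within 1 min. Onset was recorded, and duration was the time from loss to return. Values are mean ± SEM.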

Mus musculus [13] = experiment: Neuropharmacological effect in albino mouse assessed as duration of loss of righting reflex at 3 mg/kg, ip; outline: as §4
Mus musculus [14] = experiment: Neuropharmacological effect in albino mouse assessed as spontaneous locomotor activity at 3 mg/kg, ip after 30 mins
Outline: (§5)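 Male albino mice (20–25 g), five per group, got ip drug in DMSO or DMSO vehicle and went back to their home cages. After 30, 45, 60 or 90 min each was placed alone in a Plexiglas box and spontaneous locomotor activity was recorded. Tests were run in the morning. Values are mean ± SEM.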

Mus musculus [15] = experiment: Neuropharmacological effect in albino mouse assessed as spontaneous locomotor activity at 3 mg/kg, ip after 45 mins; outline: as §5
Mus musculus [16] = experiment: Neuropharmacological effect in albino mouse assessed as spontaneous locomotor activity at 3 mg/kg, ip after 60 mins; outline: as §5
Mus musculus [17] = experiment: Neuropharmacological effect in albino mouse assessed as spontaneous locomotor activity at 3 mg/kg, ip after 90 mins; outline: as §5
Mus musculus [18] = experiment: Neuropharmacological effect in albino mouse assessed as endurance time at 3 mg/kg, ip after 30 mins by rotarod test; outline: as §1
Mus musculus [19] = experiment: Decrease in cognitive impairment in albino mouse assessed as retention latency at 3 mg/kg, ip after 30 mins by passive avoidance reflex test
Outline: (§6)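 Passive avoidance in male albino mice (20–25 g), five per group, housed singly from the day before training. Drug in DMSO was given ip 30, 45, 60 or 90 min before the training trial. Mice were put in the light side of a two-compartment apparatus and the door to the dark side was opened. The retention test next day used the shock generator off. Latency reported as mean ± SEM.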

Mus musculus [20] = experiment: Decrease in cognitive impairment in albino mouse assessed as retention latency at 3 mg/kg, ip after 45 mins by passive avoidance reflex test; outline: as §6
Mus musculus [21] = experiment: Decrease in cognitive impairment in albino mouse assessed as retention latency at 3 mg/kg, ip after 60 mins by passive avoidance reflex test; outline: as §6
Mus musculus [22] = experiment: Decrease in cognitive impairment in albino mouse assessed as retention latency at 3 mg/kg, ip after 90 mins by passive avoidance reflex test; outline: as §6

Structure (SMILES)	Activity (Mus musculus [1]) [s]	Activity (Mus musculus [2]) [s]	Activity (Mus musculus [3]) [s]	Activity (Mus musculus [4]) [%]	Activity (Mus musculus [5]) [%]	Activity (Mus musculus [6]) [%]	Activity (Mus musculus [7]) [%]	Activity (Mus musculus [8]) [s]	Activity (Mus musculus [9]) [s]	Activity (Mus musculus [10]) [s]	Activity (Mus musculus [11]) [s]	Activity (Mus musculus [14]) [m]	Activity (Mus musculus [15]) [m]	Activity (Mus musculus [16]) [m]	Activity (Mus musculus [17]) [m]	Activity (Mus musculus [18]) [s]	Activity (Mus musculus [19]) [s]	Activity (Mus musculus [20]) [s]	Activity (Mus musculus [21]) [s]	Activity (Mus musculus [22]) [s]	further results
CCCCCCCCCCCCCC1=NCC(c2ccc(Cl)cc2)CC(=O)O1 (stereo unspecified)	174	169	133	40	40	35	35	8.33	15.32	18.45	26.13	15.24	13.73	14.76	13.11	219	147.24	109.34	82.36	67.56	Activity (Mus musculus [12]): 32.16 min; Activity (Mus musculus [13]): 75.93 min
C=CCCCCCCCCC1=NCC(c2ccc(Cl)cc2)CC(=O)O1 (stereo unspecified)	198	185	155	55	50	50	53	8.32	14.34	19.73	21.42	25.36	20.56	19.43	18.56	222	148.82	118.32	95.35	95.45	Activity (Mus musculus [12]): 36.63 min; Activity (Mus musculus [13]): 55.33 min
O=C1CC(c2ccc(Cl)cc2)CN=C(Cc2ccccc2)O1 (stereo unspecified)	185	0	0	27	25	25	22	9.53	15.38	25.63	28.73	0	0	0	0	234	125.64	106.56	70.34	65.34	Activity (Mus musculus [12]): 42.12 min; Activity (Mus musculus [13]): 112.36 min
CCCCCCCCC1=NCC(c2ccc(Cl)cc2)CC(=O)O1 (stereo unspecified)	300	300	300	100	100	100	100	8.12	8.22	9.23	9.33	45.24	43.46	42.79	40.13	300	163.33	163.23	160.43	164.56	
CCCCCCCC1=NCC(c2ccc(Cl)cc2)CC(=O)O1 (stereo unspecified)	300	300	300	100	100	100	100	8.12	8.22	9.23	9.33	45.24	43.46	42.79	40.13	300	163.23	163.23	160.43	164.56	
CC1=NCC(c2ccc(Cl)cc2)CC(=O)O1 (stereo unspecified)	300	300	300	100	100	100	100	8.12	8.22	9.22	9.33	45.24	43.46	42.79	40.13	300	163.23	163.23	160.43	164.56	
CCCCCCCCCCC1=NCC(c2ccc(Cl)cc2)CC(=O)O1 (stereo unspecified)	300	300	300	100	100	100	100	8.12	8.22	9.23	9.33	45.24	43.46	42.79	40.13	300	163.53	163.23	160.43	164.56	
